Columns and labels:
HCK-T338H [1] = target: T1, HCK-T338H (Homo sapiens, UniProt P08631, T333H); assay: HCK activation loop autophosphorylation; format: cell-based; conditions: 293T cells, 100 and 1,000 nM A-419259
[2] = test system: Philadelphia chromosome-positive CML cells; conditions: at concentrations that did not directly inhibit BCR-ABL; cited from earlier work
[3] = test system: Rat-2 cells expressing HCK-YF; assay: Soft-agar colony-forming assay, Rat-2 fibroblasts transformed with HCK-YF; format: cell-based; conditions: 1 μM A-419259, soft agar, two weeks
How it was run: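 Rat-2 fibroblasts infected with 293T-produced retroviruses carrying the HCK-YF codon mutagenesis library, then G-418 selected. Cells plated in soft agar (semi-solid medium) with test compound at 1.0 μM, 5,000 cells per plate, selected two weeks. Picked colonies expanded in 2D without inhibitor, then re-assayed with test compound or DMSO carrier in triplicate. Colonies Wright-Giemsa stained and counted; mean ± SE.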

[4] = target: kinome panel (HCK, other SRC-family members, FLT3 and other Class III receptor tyrosine kinases); conditions: KINOMEscan; cited from earlier work
[5] = test system: AML patient-derived xenografts; conditions: oral administration; cited from earlier work
[6] = test system: TF-1/FLT3-ITD cells expressing HCK-T338H; assay: Growth inhibition; format: cell-based, human
How it was run: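 TF-1 cells made cytokine-independent by retroviral FLT3-ITD transduction, then retrovirally transduced with wild-type or mutant HCK. Each population exposed to a wide range of test compound concentrations; viability read by Cell Titer-Blue. Each point in triplicate, normalized to DMSO (no inhibitor) control, plotted as mean ± SE. IC50 estimated by nonlinear regression fit of concentration-response curves.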

[7] = test system: Rat-2 resistant clone 5-1 (HCK-YF mutant library); format: cell-based; conditions: resistant clone 5-1, 1 μM A-419259 vs DMSO
HCK-T338H [8] = target: T1, HCK-T338H; assay: HCK activation loop autophosphorylation; format: cell-based
How it was run: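 GM-CSF-dependent TF-1 cells were made cytokine-independent by retroviral FLT3-ITD, then retrovirally transduced with mutant HCK. For kinase activity, cells were exposed to 0, 30, 100 or 300 nM test compound; HCK was immunoprecipitated and blotted for pY416 and total HCK (3 independent experiments, normalized to DMSO). IC50: Cell Titer-Blue viability across a concentration range, triplicate, DMSO-normalized, nonlinear regression.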

HCK-T338M = HCK-T338M (Homo sapiens, UniProt P08631, T333M); assay: HCK activation loop autophosphorylation; format: cell-based
HCK-T338M, sequence (P08631 22-526 T333M): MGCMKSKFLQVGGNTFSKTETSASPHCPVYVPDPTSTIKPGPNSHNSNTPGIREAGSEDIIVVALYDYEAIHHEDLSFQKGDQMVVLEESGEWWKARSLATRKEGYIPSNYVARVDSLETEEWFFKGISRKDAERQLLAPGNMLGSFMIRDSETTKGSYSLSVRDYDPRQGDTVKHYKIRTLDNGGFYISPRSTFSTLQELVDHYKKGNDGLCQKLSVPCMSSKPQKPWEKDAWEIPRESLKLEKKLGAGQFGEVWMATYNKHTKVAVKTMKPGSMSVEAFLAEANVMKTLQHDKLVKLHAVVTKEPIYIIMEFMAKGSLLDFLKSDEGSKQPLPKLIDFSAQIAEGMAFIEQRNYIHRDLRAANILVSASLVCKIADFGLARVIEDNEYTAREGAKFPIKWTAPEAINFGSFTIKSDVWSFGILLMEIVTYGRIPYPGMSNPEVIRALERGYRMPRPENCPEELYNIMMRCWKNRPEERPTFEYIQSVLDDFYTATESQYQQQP
How it was run: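 Transfected human 293T cells expressing the mutant kinase were treated with the test compound at 0, 100 or 1000 nM, with DMSO as the no-inhibitor control. HCK was immunoprecipitated and immunoblotted for pY416 and total HCK, then detected with infrared-dye secondary antibodies. The pY416/HCK signal ratio was normalized to DMSO; mean ± SE of two independent experiments.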

T1 sequence (P08631 22-526 T333H): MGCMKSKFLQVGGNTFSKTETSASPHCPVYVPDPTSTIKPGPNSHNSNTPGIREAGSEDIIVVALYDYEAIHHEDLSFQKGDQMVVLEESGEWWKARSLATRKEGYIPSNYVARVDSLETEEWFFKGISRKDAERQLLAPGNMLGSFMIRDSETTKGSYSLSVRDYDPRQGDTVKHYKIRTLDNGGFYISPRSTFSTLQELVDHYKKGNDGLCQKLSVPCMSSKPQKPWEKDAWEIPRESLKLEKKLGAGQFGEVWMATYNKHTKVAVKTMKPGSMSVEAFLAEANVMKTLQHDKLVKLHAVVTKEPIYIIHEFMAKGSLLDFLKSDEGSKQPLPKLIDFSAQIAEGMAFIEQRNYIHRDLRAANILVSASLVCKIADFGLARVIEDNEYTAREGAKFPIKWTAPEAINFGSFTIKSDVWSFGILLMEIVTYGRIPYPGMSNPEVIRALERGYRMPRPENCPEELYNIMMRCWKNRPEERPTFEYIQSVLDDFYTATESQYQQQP

Structure (SMILES): CN1CCN(C2CCC(n3cc(-c4ccc(Oc5ccccc5)cc4)c4c(N)ncnc43)CC2)CC1 (stereo not shown) [A-419259]
- activation loop phosphorylation (pY416) of HCK-T338H (HCK-T338H [1]): no change in activation loop phosphorylation
- growth arrest and apoptosis of CML cells [2]: induced growth arrest and apoptosis
- colony formation by control cells expressing HCK-YF [3]: completely blocked colony formation
- kinase specificity profile [4]: remarkably narrow specificity profile
- activity in mice bearing AML patient-derived xenografts [5]: potent activity
- sensitivity of TF-1/FLT3-ITD cells to growth inhibition ([6]; HCK-T338H expression vs wild-type HCK): reduced sensitivity
- shift in the IC50 for growth suppression ([6]; HCK-T338H vs wild-type HCK in TF-1/FLT3-ITD cells): 2 fold
- IC50 ([6]; read-out: IC50, growth suppression, TF-1/FLT3-ITD cells expressing HCK-T338H): ~100 nM
- colony formation in the presence vs absence of A-419259 [7]: equal numbers of colonies in the presence or absence of A-419259
- Tyr416 phosphorylation of HCK-T338H in the presence of A-419259 (HCK-T338H [8]; TF-1/FLT3-ITD cells, concentrations up to 100 nM): remained phosphorylated on Tyr416
- IC50 (HCK-T338H [8]; read-out: IC50, kinase inhibition, TF-1/FLT3-ITD cells expressing HCK-T338H): ~100 nM
- resistance of HCK-T338M autophosphorylation to A-419259 (HCK-T338M; 293T cells, 100 nM A-419259): complete resistance
- resistance of HCK-T338M autophosphorylation to A-419259 (HCK-T338M; 293T cells, 1,000 nM A-419259): partial resistance

From PMC8136437 (ACS chemical biology, 2020)
